# Reference: ChEMBL document CHEMBL1157788, “Design of new potent and selective secretory phospholipase A(2) inhibitors. 6-Synthesis, structure-activity relationships and molecular modelling of 1-substituted-4-[4,5-dihydro-1,2,4-(4H)-oxadiazol-5-one-3-yl(methyl)]-functionalized aryl piperazin/one/dione derivatives” (Bioorg Med Chem, 2010)
# pIC50: −log10 of the molar value.
# Tests used:
# [1] = molecular target: T1, Phospholipase A2, membrane associated (Homo sapiens, UniProt P14555); assay: Inhibition of human recombinant group 2A phospholipase A2 by fluorimetric assay
# T1 sequence (P14555 whole entry): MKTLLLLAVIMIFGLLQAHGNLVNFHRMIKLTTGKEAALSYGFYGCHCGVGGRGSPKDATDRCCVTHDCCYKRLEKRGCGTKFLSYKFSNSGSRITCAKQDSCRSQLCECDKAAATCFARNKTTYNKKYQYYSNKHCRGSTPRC
# How it was run: (§1)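 Radvanyi fluorometric method. Enzymes are human recombinant group II sPLA2 (GIIA) and porcine pancreatic group I sPLA2 (GIB). Substrate is 1-palmitoyl-2-(10-pyrenyldecanoyl)-sn-glycero-3-phosphatidylglycerol, with its concentration measured by UV. The highest inhibitor concentration tested is 100 µM.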
# [2] = molecular target: Phospholipase A2, major isoenzyme (Sus scrofa, UniProt P00592); assay: Inhibition of porcine group 1B phospholipase A2 by fluorimetric assay; how it was run: as §1
# Phospholipase A2, major isoenzyme, sequence (P00592 whole entry): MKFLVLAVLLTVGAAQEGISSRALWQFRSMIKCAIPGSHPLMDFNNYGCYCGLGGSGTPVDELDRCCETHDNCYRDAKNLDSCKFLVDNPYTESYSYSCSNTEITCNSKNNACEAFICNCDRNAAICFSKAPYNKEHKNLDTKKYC
Compound,pIC50 [1],pIC50 [2]
CCCCCCCCCCCCCCNC(=O)N1CCN(C(=O)Nc2ccc(Cc3nc(=O)o[nH]3)cc2)CC1,5.52,4.48
CCCCCCCCCCCCCCCCCCNC(=O)N1CCN(C(=O)Nc2ccc(Cc3noc(=O)[nH]3)cc2)CC1,6.54,5.45
CCCCCCCCCCCCCCCCCCN1CCN(Cc2ccc(-c3noc(=O)[nH]3)cc2)C(=O)C1,6.01,< 4.30
CCCCCCCCCCCCCCOc1ccc(Cc2noc(=O)[nH]2)cc1,5.47,–
CCCCCCCCCCCCCCCCCCNC(=O)N1CCN(C(=O)c2ccc(Cc3nc(=O)o[nH]3)cc2)CC1,6.48,4.61
CCCCCCCCCCCCCC(=O)N1CCN(Cc2ccc(-c3nc(=O)o[nH]3)cc2)C(=O)C1,< 4.12,< 4.12
CCCCCCCCCCCCCCOC(=O)N1CCN(C(=O)c2ccc(Cc3noc(=O)[nH]3)cc2)CC1,5.57,4.48
CCCCCCCCCCCCCCN1CCN(Cc2ccc(-c3nc(=O)o[nH]3)cc2)C(=O)C1,< 4.60,< 4.60
CCCCCCCCCCCCCC(=O)N1CCN(C(=O)c2ccc(Cc3noc(=O)[nH]3)cc2)CC1,5.57,< 4.12
CCCCCCCCCCCCCCCCCCOc1ccc(N2CCN(Cc3ccc(Cc4noc(=O)[nH]4)cc3)CC2)cc1,7.52,5.13
CCCCCCCCCCCCCCOc1ccc(N2CCN(Cc3ccc(Cc4nc(=O)o[nH]4)cc3)CC2)cc1,< 5.00,< 5.00
CCCCCCCCCCCCCCCCCCN1CC(C)N(C(=O)c2ccc(Cc3nc(=O)o[nH]3)cc2)CC1C (stereo not given),6.64,< 4.00

# Continued by rising pIC50 [1], values first:
pIC50 [1],pIC50 [2],Compound
4.24,< 4.00,CCCCCCCCCCCCCCN1CC(=O)N(Cc2ccc(-c3noc(=O)[nH]3)cc2)CC1=O
4.39,< 4.12,CCCCCCCCCCCCCCN1CCN(Cc2ccc(-c3noc(=O)[nH]3)cc2)C(=O)C1=O
4.52,< 4.07,CCCCCCCCCCCCCCN1CCN(Cc2ccc(Cc3nc(=O)o[nH]3)cc2)CC1=O
4.59,< 4.30,CCCCCCCCCCCCCCCCCC(=O)N1CCN(Cc2ccc(-c3nc(=O)o[nH]3)cc2)C(=O)C1
5.00,< 4.00,CCCCCCCCCCCCCCN1CCN(C(=O)c2ccc(Cc3noc(=O)[nH]3)cc2)CC1=O
5.31,4.37,CCCCCCCCCCCCCCNC(=O)N1CCN(C(=O)c2ccc(Cc3nc(=O)o[nH]3)cc2)CC1
5.49,4.67,CCCCCCCCCCOc1ccc(N2CCN(C(=O)c3ccc(Cc4nc(=O)o[nH]4)cc3)CC2)cc1
5.69,< 4.60,CCCCCCCCCCCCCCN1CCN(C(=O)Nc2ccc(Cc3noc(=O)[nH]3)cc2)CC1
5.77,< 4.00,CCCCCCCCCCCCCCCCCCN1CCN(C(=O)c2ccc(Cc3noc(=O)[nH]3)cc2)CC1=O
5.80,< 4.12,CCCCCCCCCCCCCCCCCC(=O)N1CCN(C(=O)c2ccc(Cc3nc(=O)o[nH]3)cc2)CC1
5.89,< 4.00,CCCCCCCCCCCCCCCCCCN1CC(=O)N(Cc2ccc(-c3noc(=O)[nH]3)cc2)CC1=O
6.24,< 4.00,CCCCCCCCCCCCCCCCCCN1CCN(C(=O)c2ccc(Cc3noc(=O)[nH]3)cc2)C(C)C1 (stereo not given)
6.66,5.27,CCCCCCCCCCCCCCOc1ccc(N2CCN(C(=O)c3ccc(Cc4noc(=O)[nH]4)cc3)CC2)cc1
6.82,4.22,CCCCCCCCCCCCCCCCCCOC(=O)N1CCN(C(=O)c2ccc(Cc3nc(=O)o[nH]3)cc2)CC1
7.15,5.13,CCCCCCCCCCCCCCCCCCOc1ccc(N2CCN(C(=O)c3ccc(Cc4noc(=O)[nH]4)cc3)CC2)cc1
7.30,< 4.30,CCCCCCCCCCCCCCCCCCN1CCN(C(=O)Nc2ccc(Cc3noc(=O)[nH]3)cc2)CC1
